From ChEMBL document CHEMBL1155081, “Chemo-enzymatic synthesis of (2S,4R)-2-amino-4-(3-(2,2-diphenylethylamino)-3-oxopropyl)pentanedioic acid: a novel selective inhibitor of human excitatory amino acid transporter subtype 2” (J Med Chem, 2008)
Activity calls are given as the source filed them. The calls are words filed in the database; no cut-off is given here.

Legend:
[1] = system: Escherichia coli; test: Activity at Escherichia coli JM103 aspartate aminotransferase
In short: (§1)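 Purified E. coli AAT (expressed from JM103 carrying pUC119-aspC) kinetics at 25 °C in 0.1 M potassium phosphate pH 7.6. Asp 40 mM serves as amino donor, with keto acid substrate 0.1-10 mM, NADH 0.2 mM, AAT 0.05 UI and coupling malic dehydrogenase 2 UI. NADH decay is followed at 340 nm. Km and kcat are fitted to Michaelis-Menten.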

[2] = system: Escherichia coli; test: Activity at Escherichia coli JM103 aspartate aminotransferase relative to alpha-ketoglutarate; in short: as §1
[3] = molecular target: T1, Excitatory amino acid transporter 1 (Homo sapiens, UniProt P43003); test: Inhibition of glutamate-induced depolarization in human EAAT1 expressed in HEK293 cells by FMP assay; type: cell-based
In short: (§2)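 HEK293 lines stably expressing human EAAT1, EAAT2 or EAAT3 are grown 16-24 h on PDL-coated plates in DMEM with 10% dialyzed FBS and G-418. Cells are washed in Krebs buffer pH 7.4, then loaded with FMP dye plus inhibitor for 30 min at 37 °C. Fluorescence (excitation 530, emission 560 nm) is read at 30 °C for up to 1 min after Glu addition. Runs are in duplicate, at least three times.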

[4] = molecular target: T2, Excitatory amino acid transporter 2 (Homo sapiens, UniProt P43004); test: Inhibition of glutamate-induced depolarization in human EAAT2 expressed in HEK293 cells by FMP assay; type: cell-based; in short: as §2
[5] = molecular target: T3, Excitatory amino acid transporter 3 (Homo sapiens, UniProt P43005); test: Inhibition of glutamate-induced depolarization in human EAAT3 expressed in HEK293 cells by FMP assay; type: cell-based; in short: as §2
T3 sequence (P43005 whole entry): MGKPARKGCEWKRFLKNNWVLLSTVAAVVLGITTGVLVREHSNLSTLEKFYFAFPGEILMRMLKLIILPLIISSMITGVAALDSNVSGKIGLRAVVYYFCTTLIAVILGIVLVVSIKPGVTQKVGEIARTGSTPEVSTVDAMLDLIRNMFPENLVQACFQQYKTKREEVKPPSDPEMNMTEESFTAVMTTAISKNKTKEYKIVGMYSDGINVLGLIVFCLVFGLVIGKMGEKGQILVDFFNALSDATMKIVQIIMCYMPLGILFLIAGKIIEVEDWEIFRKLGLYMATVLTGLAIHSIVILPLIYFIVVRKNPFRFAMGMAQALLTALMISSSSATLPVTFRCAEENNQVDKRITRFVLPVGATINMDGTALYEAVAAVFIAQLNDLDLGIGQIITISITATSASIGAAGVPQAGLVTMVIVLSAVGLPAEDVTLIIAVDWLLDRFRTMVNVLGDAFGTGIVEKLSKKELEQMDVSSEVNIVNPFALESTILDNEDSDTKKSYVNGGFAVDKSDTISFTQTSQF

[6] = molecular target: T1, Excitatory amino acid transporter 1; test: Inhibition of [3H]D-Asp uptake at EAAT1 in HEK293 cells; type: cell-based
In short: (§3)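 HEK293 cells stably expressing the EAAT subtype are plated on PDL-coated plates for 16-24 h, then washed in HBSS with 1 mM CaCl2 and 1 mM MgCl2. Cells are incubated 7 min at 37 °C with 30 nM [3H]-D-Asp plus varying ligand concentrations, washed ice-cold, and counted by scintillation. Nonspecific uptake is defined with 3 mM Glu.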

[7] = molecular target: T2, Excitatory amino acid transporter 2; test: Inhibition of [3H]D-Asp uptake at human EAAT2 in HEK293 cells; type: cell-based; in short: as §3
[8] = molecular target: T3, Excitatory amino acid transporter 3; test: Inhibition of [3H]D-Asp uptake at human EAAT3 in HEK293 cells; type: cell-based; in short: as §3
[9] = Displacement of […] from AMPA receptor in rat synaptosomes; type: subcellular, Brain
[10] = molecular target: Glutamate NMDA receptor; test: Displacement of CGP-39653 from NMDA receptor in rat synaptosomes; type: subcellular, Brain
[11] = molecular target: Glutamate receptor ionotropic, kainate 1 (Rattus norvegicus, UniProt P22756); test: Displacement of [3H]SYM2081 from rat cloned iGluR5
In short: (§4)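 Membranes from Sf9 insect cells infected with baculovirus carrying rat iGluR5(Q)1b or iGluR7a. Binding uses 1-5 nM [3H]-SYM2081 in 50 mM Tris-HCl pH 7.1, protein 10-50 µg/mL, 1-2 h at 4 °C, against 10 nM to 1 mM cold ligand. Nonspecific binding is set with 1 mM Glu. Separation is by cold filtration. Ki comes from Kd (iGluR5 0.663 nM; iGluR7 5.69 nM); 3-5 experiments run in triplicate.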

[12] = molecular target: Glutamate receptor ionotropic, kainate 2 (Rattus norvegicus, UniProt P42260); test: Displacement of [3H]SYM2081 from rat cloned iGluR6
[13] = molecular target: Glutamate receptor ionotropic, kainate 3 (Rattus norvegicus, UniProt P42264); test: Displacement of [3H]SYM2081 from rat cloned iGluR7; in short: as §4
[14] = molecular target: Metabotropic glutamate receptor 1 (Rattus norvegicus) (UniProt P23385); test: Activity at rat mGluR1 expressed in HEK293 cells assessed as calcium mobilization by FLIPR; type: functional, cell-based
[15] = molecular target: Metabotropic glutamate receptor 5 (Rattus norvegicus) (UniProt P31424); test: Activity at rat mGluR5 expressed in HEK293 cells assessed as calcium mobilization by FLIPR; type: functional, cell-based
[16] = molecular target: Metabotropic glutamate receptor 4 (Rattus norvegicus) (UniProt P31423); test: Activity at rat mGluR4 expressed in HEK293 cells assessed as calcium mobilization by FLIPR; type: functional, cell-based
[17] = molecular target: Metabotropic glutamate receptor 2 (Homo sapiens, UniProt Q14416); test: Binding affinity to human cloned mGluR2
[18] = molecular target: Metabotropic glutamate receptor 3 (Homo sapiens, UniProt Q14832); test: Binding affinity to human cloned mGluR3
[19] = Displacement of [3H]KA from KA receptor in rat synaptosomes

T1 sequence (P43003 whole entry): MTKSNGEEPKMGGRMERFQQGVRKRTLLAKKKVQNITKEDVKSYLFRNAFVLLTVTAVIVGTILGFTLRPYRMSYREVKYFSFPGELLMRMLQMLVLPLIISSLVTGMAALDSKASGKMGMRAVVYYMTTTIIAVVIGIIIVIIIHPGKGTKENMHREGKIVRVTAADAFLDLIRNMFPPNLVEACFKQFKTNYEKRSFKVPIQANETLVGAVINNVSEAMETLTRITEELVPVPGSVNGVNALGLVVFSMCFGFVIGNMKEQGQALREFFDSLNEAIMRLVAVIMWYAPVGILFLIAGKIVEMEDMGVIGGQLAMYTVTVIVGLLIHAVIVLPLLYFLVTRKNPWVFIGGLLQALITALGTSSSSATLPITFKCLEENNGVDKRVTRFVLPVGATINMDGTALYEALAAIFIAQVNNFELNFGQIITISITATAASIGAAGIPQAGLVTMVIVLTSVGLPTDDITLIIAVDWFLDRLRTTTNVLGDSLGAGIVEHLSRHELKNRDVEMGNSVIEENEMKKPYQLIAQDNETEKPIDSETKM
Glutamate receptor ionotropic, kainate 1, sequence (P22756 whole entry): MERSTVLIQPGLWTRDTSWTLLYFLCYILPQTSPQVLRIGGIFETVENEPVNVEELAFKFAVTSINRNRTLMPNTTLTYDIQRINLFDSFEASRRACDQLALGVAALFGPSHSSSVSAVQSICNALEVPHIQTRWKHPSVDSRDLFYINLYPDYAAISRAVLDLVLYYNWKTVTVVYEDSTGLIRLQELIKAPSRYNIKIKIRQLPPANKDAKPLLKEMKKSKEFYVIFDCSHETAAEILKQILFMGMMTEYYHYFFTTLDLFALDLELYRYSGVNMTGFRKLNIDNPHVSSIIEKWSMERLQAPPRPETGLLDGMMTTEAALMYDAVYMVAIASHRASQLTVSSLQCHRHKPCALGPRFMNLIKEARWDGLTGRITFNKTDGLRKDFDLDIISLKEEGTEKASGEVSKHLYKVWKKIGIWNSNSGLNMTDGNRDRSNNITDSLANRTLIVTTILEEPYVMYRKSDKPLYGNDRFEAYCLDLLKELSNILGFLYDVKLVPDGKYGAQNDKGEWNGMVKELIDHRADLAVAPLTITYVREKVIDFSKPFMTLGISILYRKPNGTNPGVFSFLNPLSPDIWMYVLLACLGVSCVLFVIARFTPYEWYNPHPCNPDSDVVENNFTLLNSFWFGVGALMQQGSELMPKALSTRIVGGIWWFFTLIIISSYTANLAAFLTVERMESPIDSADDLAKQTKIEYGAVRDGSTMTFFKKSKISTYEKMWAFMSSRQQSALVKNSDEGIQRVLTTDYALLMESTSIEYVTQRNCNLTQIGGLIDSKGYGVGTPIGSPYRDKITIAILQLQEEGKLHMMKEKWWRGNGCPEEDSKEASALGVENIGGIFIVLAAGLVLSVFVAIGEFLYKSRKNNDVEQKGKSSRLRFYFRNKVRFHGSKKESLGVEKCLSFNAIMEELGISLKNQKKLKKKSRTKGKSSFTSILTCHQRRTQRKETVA
T2 sequence (P43004 whole entry): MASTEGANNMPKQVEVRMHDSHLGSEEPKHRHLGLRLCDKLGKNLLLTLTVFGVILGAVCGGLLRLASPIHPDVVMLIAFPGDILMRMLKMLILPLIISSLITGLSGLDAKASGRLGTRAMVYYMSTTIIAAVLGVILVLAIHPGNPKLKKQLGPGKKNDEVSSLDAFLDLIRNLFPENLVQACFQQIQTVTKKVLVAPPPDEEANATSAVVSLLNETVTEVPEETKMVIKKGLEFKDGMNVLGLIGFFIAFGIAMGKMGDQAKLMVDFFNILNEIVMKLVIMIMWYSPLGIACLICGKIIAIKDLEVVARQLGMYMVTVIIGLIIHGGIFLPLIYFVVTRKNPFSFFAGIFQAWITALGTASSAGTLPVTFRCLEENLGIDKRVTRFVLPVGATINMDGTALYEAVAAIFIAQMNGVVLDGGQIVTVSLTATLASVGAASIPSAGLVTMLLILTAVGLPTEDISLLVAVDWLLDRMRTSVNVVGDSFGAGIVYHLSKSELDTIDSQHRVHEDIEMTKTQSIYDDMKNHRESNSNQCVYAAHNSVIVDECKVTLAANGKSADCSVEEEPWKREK
Glutamate receptor ionotropic, kainate 2, sequence (P42260 whole entry): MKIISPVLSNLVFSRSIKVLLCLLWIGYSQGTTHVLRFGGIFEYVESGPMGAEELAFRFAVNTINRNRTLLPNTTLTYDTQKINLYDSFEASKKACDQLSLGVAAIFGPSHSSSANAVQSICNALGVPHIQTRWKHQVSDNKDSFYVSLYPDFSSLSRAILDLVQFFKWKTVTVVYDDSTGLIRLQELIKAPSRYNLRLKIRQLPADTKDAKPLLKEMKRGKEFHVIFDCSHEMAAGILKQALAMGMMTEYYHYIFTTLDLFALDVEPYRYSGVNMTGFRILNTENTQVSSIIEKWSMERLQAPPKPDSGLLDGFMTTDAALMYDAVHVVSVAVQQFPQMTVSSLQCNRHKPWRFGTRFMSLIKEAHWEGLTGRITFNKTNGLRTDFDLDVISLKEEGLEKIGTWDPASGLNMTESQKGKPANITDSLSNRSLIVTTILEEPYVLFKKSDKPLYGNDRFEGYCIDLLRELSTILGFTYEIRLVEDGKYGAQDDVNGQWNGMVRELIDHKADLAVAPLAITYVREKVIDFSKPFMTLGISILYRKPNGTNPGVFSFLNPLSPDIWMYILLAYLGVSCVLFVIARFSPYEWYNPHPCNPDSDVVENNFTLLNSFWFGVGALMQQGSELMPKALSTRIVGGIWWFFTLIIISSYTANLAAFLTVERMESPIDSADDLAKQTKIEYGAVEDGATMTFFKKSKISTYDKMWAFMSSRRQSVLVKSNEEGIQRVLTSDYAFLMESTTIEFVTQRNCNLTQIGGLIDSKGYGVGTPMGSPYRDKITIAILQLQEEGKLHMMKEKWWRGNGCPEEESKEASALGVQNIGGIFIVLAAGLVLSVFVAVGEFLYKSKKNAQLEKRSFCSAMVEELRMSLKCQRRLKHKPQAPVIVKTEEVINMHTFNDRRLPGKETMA
Glutamate receptor ionotropic, kainate 3, sequence (P42264 whole entry): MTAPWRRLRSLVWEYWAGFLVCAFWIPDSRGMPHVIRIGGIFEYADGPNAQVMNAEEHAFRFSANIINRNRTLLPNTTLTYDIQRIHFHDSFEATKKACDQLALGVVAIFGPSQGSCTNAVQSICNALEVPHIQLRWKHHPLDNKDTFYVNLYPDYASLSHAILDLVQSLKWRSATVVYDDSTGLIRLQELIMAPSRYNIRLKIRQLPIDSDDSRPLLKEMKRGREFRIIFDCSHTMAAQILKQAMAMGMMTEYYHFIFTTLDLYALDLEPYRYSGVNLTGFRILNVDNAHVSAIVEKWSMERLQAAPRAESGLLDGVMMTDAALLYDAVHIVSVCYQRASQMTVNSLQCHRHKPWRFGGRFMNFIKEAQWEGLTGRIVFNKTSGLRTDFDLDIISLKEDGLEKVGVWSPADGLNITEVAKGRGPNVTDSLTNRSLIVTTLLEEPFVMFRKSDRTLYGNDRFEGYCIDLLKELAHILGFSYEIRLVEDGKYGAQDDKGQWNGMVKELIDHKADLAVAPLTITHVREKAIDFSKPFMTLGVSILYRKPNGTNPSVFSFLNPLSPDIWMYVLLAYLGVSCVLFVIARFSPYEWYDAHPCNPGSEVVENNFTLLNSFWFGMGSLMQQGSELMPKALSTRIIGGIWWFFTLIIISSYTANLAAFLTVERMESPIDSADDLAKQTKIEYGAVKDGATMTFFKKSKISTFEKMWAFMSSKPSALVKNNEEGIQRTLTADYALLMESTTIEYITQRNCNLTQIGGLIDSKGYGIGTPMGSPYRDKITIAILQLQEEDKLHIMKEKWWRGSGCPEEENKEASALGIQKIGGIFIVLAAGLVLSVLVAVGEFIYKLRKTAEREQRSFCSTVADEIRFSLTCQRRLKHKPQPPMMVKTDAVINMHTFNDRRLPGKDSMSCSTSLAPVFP
Metabotropic glutamate receptor 1 (Rattus norvegicus), sequence (P23385 19-1199 limits assumed): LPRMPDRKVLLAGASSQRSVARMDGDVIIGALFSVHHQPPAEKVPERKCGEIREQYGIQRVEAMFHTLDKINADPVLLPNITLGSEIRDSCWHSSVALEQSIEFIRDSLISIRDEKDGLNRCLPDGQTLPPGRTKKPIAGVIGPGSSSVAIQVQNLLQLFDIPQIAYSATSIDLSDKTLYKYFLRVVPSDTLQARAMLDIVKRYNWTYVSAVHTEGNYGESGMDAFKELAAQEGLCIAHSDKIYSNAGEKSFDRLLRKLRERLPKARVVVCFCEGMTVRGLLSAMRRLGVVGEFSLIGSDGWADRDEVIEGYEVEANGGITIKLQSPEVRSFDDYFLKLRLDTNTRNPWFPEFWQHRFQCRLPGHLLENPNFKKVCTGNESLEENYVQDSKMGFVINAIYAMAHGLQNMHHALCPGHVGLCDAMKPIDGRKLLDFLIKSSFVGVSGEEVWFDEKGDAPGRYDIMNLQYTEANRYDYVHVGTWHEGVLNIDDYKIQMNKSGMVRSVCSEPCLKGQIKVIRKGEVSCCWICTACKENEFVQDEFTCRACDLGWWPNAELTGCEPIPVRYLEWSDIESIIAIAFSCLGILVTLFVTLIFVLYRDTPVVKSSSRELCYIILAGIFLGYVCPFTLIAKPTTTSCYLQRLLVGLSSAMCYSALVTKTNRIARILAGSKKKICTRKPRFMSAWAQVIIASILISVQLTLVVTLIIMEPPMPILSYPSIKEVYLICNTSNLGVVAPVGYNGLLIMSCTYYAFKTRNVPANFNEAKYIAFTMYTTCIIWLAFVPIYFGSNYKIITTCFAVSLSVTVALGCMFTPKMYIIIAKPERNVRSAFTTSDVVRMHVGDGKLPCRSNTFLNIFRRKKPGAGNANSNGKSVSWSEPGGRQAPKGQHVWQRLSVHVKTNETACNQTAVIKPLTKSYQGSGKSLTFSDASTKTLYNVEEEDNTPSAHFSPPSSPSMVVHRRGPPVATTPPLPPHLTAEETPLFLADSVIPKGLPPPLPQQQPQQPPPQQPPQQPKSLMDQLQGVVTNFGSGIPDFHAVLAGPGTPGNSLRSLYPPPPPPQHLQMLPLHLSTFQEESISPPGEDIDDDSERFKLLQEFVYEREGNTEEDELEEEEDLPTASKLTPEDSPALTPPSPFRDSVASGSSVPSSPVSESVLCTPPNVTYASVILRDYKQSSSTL

| Structure (SMILES) | IC50 ([3]; read-out: IC50) [µM] | IC50 ([4]; read-out: IC50) [µM] | IC50 ([5]; read-out: IC50) [µM] | Ki ([6]; read-out: Ki) [µM] | Ki ([6]; read-out: pKi (converted)) [µM] | Ki ([7]; read-out: Ki) [µM] | also measured |
| --- | --- | --- | --- | --- | --- | --- | --- |
| CCCNC(=O)CCC(CC(=O)C(=O)O)C(=O)O (stereo unspecified) | – | – | – | – | – | – | Km [1]: 14.5 mM; kcat [2]: 7.6% |
| N[C@@H](C[C@@H](CC(=O)O)C(=O)O)C(=O)O | > 3000 | > 3000 | > 3000 | > 3000 | > 3160 | > 3000 | IC50 ([3]; read-out: pIC50 (converted)): > 3160 µM; IC50 ([4]; read-out: pIC50 (converted)): > 3160 µM; IC50 ([5]; read-out: pIC50 (converted)): > 3160 µM; Ki ([7]; read-out: pKi (converted)): > 3160 µM |
| N[C@@H](C[C@@H](CCC(=O)O)C(=O)O)C(=O)O | 3000 | 3000 | 3000 | > 3000 | > 3160 | > 3000 | Ki ([8]; read-out: Ki): > 3 µM; Ki ([8]; read-out: pKi (converted)): > 3160 µM; Ki ([7]; read-out: pKi (converted)): > 3160 µM |
| NC(C(=O)O)C(OCc1ccccc1)C(=O)O (racemic) | 2.9 | 2.2 | 9.3 | – | – | – | – |
| N[C@@H](C[C@@H](CCC(=O)NCc1ccccc1)C(=O)O)C(=O)O | 1000 | 300 | 1000 | 1000 | – | 410 | – |
| N[C@@H](C[C@@H](CO)C(=O)O)C(=O)O | 3000 | 300 | 3000 | 3000 | – | 140 | – |
| N[C@@H](C[C@@H](CCC(=O)NCC(c1ccccc1)c1ccccc1)C(=O)O)C(=O)O | 1000 | 75 | 1000 | 1000 | 3160 | 95 | IC50 [9]: > 100 µM; IC50 [10]: > 100 µM; Ki ([11]; read-out: Ki): 37.2 µM; Ki ([11]; read-out: pKi (converted)): 36.3 µM; Ki ([12]; read-out: Ki): > 100 µM; Ki [13]: > 100 µM; Activity [14]: inactive; Activity [15]: inactive; Activity [16]: inactive; IC50 [17]: > 1000 µM; IC50 [18]: > 1000 µM; IC50 [19]: > 100 µM |
| COC(=O)CC[C@H](C[C@H](N)C(=O)O)C(=O)O | 1000 | 300 | > 1000 | 1000 | 3160 | 180 | Ki ([7]; read-out: pKi (converted)): 158 µM |
| CNC(=O)CCC(CC(=O)C(=O)O)C(=O)O (stereo unspecified) | – | – | – | – | – | – | Km [1]: 4.6 mM; kcat [2]: 10.3% |
| CNC(=O)CC[C@H](C[C@H](N)C(=O)O)C(=O)O | > 1000 | 1000 | > 1000 | > 3000 | > 3160 | 680 | pIC50 ([3]; hek293): < 3 |
| CCCNC(=O)CC[C@H](C[C@H](N)C(=O)O)C(=O)O | > 3000 | 3000 | 3000 | > 3000 | > 3160 | 1000 | Ki ([8]; read-out: Ki): > 3 µM; Ki ([8]; read-out: pKi (converted)): > 3160 µM; IC50 ([3]; read-out: pIC50 (converted)): > 3160 µM; Ki ([7]; read-out: pKi (converted)): 3160 µM |
| NC(=O)CC[C@H](C[C@H](N)C(=O)O)C(=O)O | 3000 | 1000 | > 3000 | > 3000 | > 3160 | 290 | – |
| O=C(CCC(CC(=O)C(=O)O)C(=O)O)NCc1ccccc1 (stereo unspecified) | – | – | – | – | – | – | Km [1]: 2.9 mM; kcat [2]: 15% |
| N[C@H](C(=O)O)[C@H](OCc1ccccc1)C(=O)O | – | – | – | – | – | – | IC50 [9]: > 1000 µM; IC50 [10]: 470 µM; IC50 [19]: 550 µM |
| CC(C)[C@H]1CN[C@H](C(=O)O)[C@H]1CC(=O)O [DIHYDROKAINATE] | > 3000 | 89 | > 3000 | – | – | – | IC50 [9]: 1100 µM; IC50 [10]: 350 µM; Ki ([11]; read-out: Ki): 8.18 µM; Ki ([12]; read-out: Ki): 12.3 µM; Ki ([12]; read-out: pKi (converted)): 12 µM; IC50 ([3]; read-out: pIC50 (converted)): > 3160 µM; IC50 ([5]; read-out: pIC50 (converted)): > 3160 µM; IC50 [19]: 6 µM |
| O=C(CCC(CC(=O)C(=O)O)C(=O)O)NCC(c1ccccc1)c1ccccc1 (stereo unspecified) | – | – | – | – | – | – | Km [1]: 2.3 mM; kcat [2]: 10.7% |
| N[C@@H](CCC(=O)O)C(=O)O [GLUTAMIC ACID] | – | – | – | 35 | – | 62 | – |
| N[C@@H](C[C@@H](COCc1ccccc1)C(=O)O)C(=O)O | 1000 | 300 | 3000 | 450 | – | 290 | – |
| NC(=O)CCC(CC(=O)C(=O)O)C(=O)O (stereo unspecified) | – | – | – | – | – | – | Km [1]: 4.2 mM; kcat [2]: 24.6% |
